Compounds with a hit are over-represented: about 3.6% of the library has one in this group of screens.
CSC inhib: cancer stem cell inhibition | inhibition, % at 7.5 µM | cancer stem cell-like cells viability, luminescence | 300,000 tested, 1.1% active | AID 2717; in the data active means inhibition above about 75%; tested in HMLE shEcad cells
HIF activator: HIF pathway transcriptional activation | U2OS HRE-luciferase reporter, luminescence; normalized: DMSO 0%, desferrioxamine 100% | AID 1910 | 300,000 tested, 0.32% active | activation, % at 7.5 µM (by protocol);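 active means mean activation of at least 10% of the iron chelator positive control signal, with at least half of replicates also reaching 10%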
SKKanGAS inh: blocks kanamycin growth of S. pyogenes SKKanGAS strain; inhibition, % at 7.5 µM; BacTiter-Glo, 6 h; 300,000 tested, 1.3% active;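 active means mean replicate score, as percent of positive control median, at least 50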;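 further: strain carries kanamycin resistance gene driven by streptokinase promoter and grows in 40 µg/ml kanamycin; loss of luminescence reflects streptokinase promoter inhibition or plain growth inhibition; 0% = median of DMSO wells and 100% = positive control at its reference dose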
PfHsp90 yeast 2: inhibits growth of yeast expressing Plasmodium falciparum Hsp90; S. cerevisiae expressing PfHsp90, BacTiter-Glo ATP, 48 h; yeast lacking PDR1 and PDR3 efflux regulators; AID 504621; 310,000 tested, 0.32% active; inhibition, % at 9.4 µM;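 active means every replicate shows inhibition above about 80%, whatever the replicate mean, limit read from the data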;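 further: 0% = DMSO neutral controls and 100% = 20 µM radicicol positive controls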
T cruzi repl: blocks replication of Trypanosoma cruzi; T. cruzi beta-gal in NIH3T3, luminescence, 90 h; inhibition, % (concentration not given with the values); 300,000 tested, 1.4% active;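 active means mean inhibition across valid replicates above about 55%, limit read from the data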;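 further: signal also drops with host cell toxicity which is not excluded here; 0% = plate median of DMSO wells and 100% = zero luminescence signal; higher percent means less beta-gal luminescence so fewer parasites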
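System: NIH/3T3 fibroblasts plus reporter T. cruzi. Medium: DMEM plus 2% FBS. Probe or stimulus: 5000 reporter trypomastigotes per well. Compound: single 50 nL compound addition per well in DMSO. Incubation: co-culture of at least 90 h after 3 h attachment. Detection: GalScreen β-gal luminescence, detergent lysis, 60 min. Evaluation: parasite load inhibition, %.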
Beta apoptosis: beta cell apoptosis inhibition | INS-1E cytokine-induced death, ATP luminescence, 48 h; percent of positive-control rescue, neutral wells zero | protection from apoptosis, % (no concentration beside the values) | 300,000 tested, 0.8% active | AID 435005;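 active means Every replicate reaches about 75%, or at least half do and their mean reaches it too, limit read from the data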;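 further: 0% = cytokine-treated negative control wells and 100% = positive control rescue; higher means more ATP so stronger rescue from cytokine killing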
* marks the source's active call; other numbers are inactive results; x = no result given.

SMILES	CSC inhib	HIF activator	SKKanGAS inh	PfHsp90 yeast 2	T cruzi repl	Beta apoptosis
C=CCOc1ccc(C2CC(C)=NN2c2ccccc2)cc1 (centres undefined)	5.7	0.5	4.3	-9.0	11.0	3.6
COCCNC(=O)Cn1cc(/C=C(\C#N)C(=O)NC2CCCC2)c2ccccc21	2.0	-32.0	-1.9	27.1	2.5	x
c1ccc(SCCCCNC2CCCC2)cc1	1.1	-0.1	7.0	-39.7	4.6	-3.8
Cc1cc(SCC(=O)c2cccs2)n2nc(C)c(-c3ccc(Cl)cc3)c2n1	77.9*	-0.4	28.3	9.7	14.9	26.4
CC(=O)Nc1ccc(NC(=O)/C=C/c2ccc3c(c2)OCO3)cc1	48.1	1.5	-4.8	6.2	-10.7	2.1
O=C(NC1CC2CCCC(C1)N2C(=O)Nc1ccc(F)cc1)c1ccccc1 (centres undefined)	1.5	0.0	8.5	5.4	0.1	2.2
O=C(Cn1cnc2c(OCc3ccccc3)ncnc21)NCCCc1ccccc1	x	x	x	10.6	x	0.3
Cc1ccc(-c2nnc(CCC(=O)NCc3csc(C)n3)o2)s1	-6.4	0.5	-16.9	-3.5	-9.5	-1.5
O=C(N/N=C/c1cccnc1)c1cccc(NC(=O)c2cccc(Br)c2)c1	x	0.6	1.7	-23.4	11.3	2.0
COc1ccccc1-c1cccc([C@@H]2C[C@H]3[C@H](CON3C)CN2C(C)=O)c1	x	x	x	14.1	x	x
O=C(NC1CCCC1)C(c1ccccc1)N(Cc1cccnc1)C(=O)Cc1cccs1 (centres undefined)	-7.0	-0.1	-0.4	12.1	66.6*	-7.6
CCc1ccc(CNc2ccc3c(c2)ncn3C(C)(C)C)cc1	-2.9	1.7	56.9*	-0.8	16.7	-0.2
O=C1CC(c2ccc3c(c2)OCCO3)Oc2ccc([N+](=O)[O-])cc21 (centres undefined)	77.4*	3.4	5.5	-13.8	-8.8	9.2
CCOc1ccc(N(C)C(=O)CCc2nnc3ccc(N4CCC5(CC4)OCCO5)nn23)cc1	-2.5	0.0	3.5	2.4	-11.4	-1.1
O=C(C[C@H]1C[C@H](C(=O)N2CCCCC2)[C@@]2(CCc3ccccc3)c3[nH]c4cc(-c5ccco5)ccc4c3CCN2C1=O)NCCC1=CCCCC1	x	x	x	-14.2	x	x
Cc1ccc(-c2csc(Cc3nc(-c4ccc5c(c4)CCC(=O)N5)cs3)n2)cc1	-5.2	3.0	70.7*	-11.5	14.3	9.1
Clc1ccccc1OCc1nnc(-c2ccccc2Br)o1	x	4.3	19.8	-19.2	-0.6	3.5
COc1ccc(Cn2c(-c3ccccc3)nc3c(c(=O)c4ccccc4n3C)c2=O)cc1	14.3	-0.4	20.1	21.0	-3.5	9.0
CNCCNC[C@H](Cc1cccc2ccccc12)NCCc1ccccc1	12.3	x	x	-12.4	x	5.7
O=C(CSc1cccc[n+]1[O-])c1cc2ccccc2o1	18.6	1.6	34.1	-4.7	60.3*	1.9
COc1cc(/C=C(/C(=O)c2cccs2)c2nc3ccccc3[nH]2)ccc1O	60.9	2.6	5.3	15.8	-15.5	83.2*
CC(=O)SC(C[N+](=O)[O-])c1cn(C(C)=O)c2ccccc12 (centres undefined)	-2.3	0.9	2.5	124.3*	-12.0	2.2
CCOC(=O)N/N=C\c1ccc([N+](=O)[O-])s1	2.4	-0.3	-3.6	17.2	24.8	x
O=C(CNC(=S)N(Cc1ccccc1)Cc1cccnc1)NCCc1ccccc1	2.5	-0.3	18.8	-8.4	46.9	-0.7
O=c1[nH]c(-c2ccccn2)nc2sc(-c3ccccc3)cc12	x	72.1*	95.8*	59.2	54.8*	x
SMILES	CSC inhib	HIF activator	SKKanGAS inh	PfHsp90 yeast 2	T cruzi repl	Beta apoptosis
Cc1cccc(Cn2nc(-n3cccc3)c3c(C)cc(C)nc32)c1	8.1	0.0	54.9*	-30.4	-5.8	-2.0
CCN1CCN(c2c(Cl)cccc2NC(=O)c2ccc([N+](=O)[O-])o2)CC1	24.0	-3.2	4.7	x	30.4	103.3*
O=S(=O)(Nc1nc2ccccc2nc1Nc1ccc(N2CCOCC2)cc1)c1cc(Cl)ccc1Cl	86.2*	-0.3	40.9	-8.0	50.1	84.3*
O=c1c(Cl)c(Cl)cnn1Cc1nnc(-c2ccccc2Br)o1	x	0.6	16.0	-0.8	57.3*	x
CC(NC(=O)c1cc(COc2ccccc2)on1)c1nccs1 (centres undefined)	15.1	2.5	3.0	15.1	4.8	1.1
C=CCc1cccc(/C=N/NC(=O)c2ccccc2OC)c1O	-1.8	6.9	32.1	-13.0	62.0*	93.9*
Cc1cc(N2CCN(c3ccccc3)CC2)nc(NCc2ccccc2)n1	-14.1	-0.6	9.3	3.1	55.3*	36.3
O=C(NCc1ccco1)c1cc2n(n1)C(C(F)(F)F)CC(c1ccc(Cl)c(Cl)c1)N2 (centres undefined)	46.4	-0.1	41.4	x	55.4*	-0.4
COC(=O)c1cccc(NC(=O)Nc2ccc(Cl)c(Cl)c2)c1	97.1*	2.8	5.4	-5.9	55.2*	81.5*
Cc1cccc(N/C=C(\[N+](=O)[O-])S(=O)(=O)c2ccccc2)c1C	-7.9	-0.1	-7.5	21.4	81.9*	-3.9
COc1ccccc1C(=O)NNC(=O)C(=O)Nc1ccc(C)c(Cl)c1	x	-0.2	98.1*	-29.7	2.5	-3.8
CCCCn1c(NC(=O)c2ccco2)c(S(=O)(=O)c2ccc(C)cc2)c2nc3ccccc3nc21	x	0.0	21.3	-17.2	11.5	x
CN(C)C(=S)Nc1nc2ccccc2s1	x	2.3	31.2	-3.8	56.5*	x
CCC/C(O)=C1\C(=O)CC(C)(C)CC1=NCc1ccccc1	6.2	77.3*	2.4	-5.7	18.6	2.5
O=C(NCCCn1ccnc1)/C(=C\c1ccc(Br)cc1)NC(=O)c1ccccc1F	-4.9	0.2	15.7	-3.5	-6.9	-1.0
CCOc1ccccc1NC(=O)COc1ccc2c(c1)OCO2	x	13.9*	-5.0	-14.4	11.7	-1.1
C/C=C/c1ccc(OCC(O)CN(C)Cc2ccc(SC)cc2)c(OC)c1 (centres undefined)	7.5	0.6	-1.1	-2.3	60.0*	-3.9
C=C(C)COc1ccc(-c2nc(N)nc(C(F)(F)F)c2-c2ccc(OC)cc2)c(O)c1	50.2	0.1	33.6	-7.6	56.0*	-1.9
COCc1ccc(O)c2ncccc12	25.9	1.0	60.9*	-31.2	43.7	91.4*
COc1cccc(-c2nc(CS(=O)(=O)CC(=O)Nc3ccccc3Br)c(C)o2)c1	-1.1	-0.2	25.2	5.5	8.4	-1.9
O=C(N/C(=C\c1ccc(Cl)cc1)C(=O)N1CCOCC1)c1ccc([N+](=O)[O-])cc1	5.0	0.1	-1.8	3.1	1.5	4.6
